Source: ChEMBL document CHEMBL4382230, “Structure-activity relationships, biological evaluation and structural studies of novel pyrrolonaphthoxazepines as antitumor agents” (Eur J Med Chem, 2019)
In brackets after ≈: the same amount, converted by molar mass. Values belong to the compound of their own block, whether it stands above or below them. Activity calls are given as the source filed them. No cut-off for these calls is given here.

What was measured:
[1] = system: Ca9-22; assay: Cytotoxicity against human Ca9-22 cells after 72 hrs by MTT assay; assay type: functional, cell-based; details: Ca9-22, 72 h
[2] = system: SCC-4; assay: Cytotoxicity against human SCC4 cells after 48 hrs by MTT assay; assay type: functional, cell-based; details: SCC-4, 48 h
Summary of the method: (§1)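 Cells (NCI-H929 in RPMI-1640 GlutaMAX; SCC4 in DMEM GlutaMAX; 10% FBS, 37 °C, 5% CO2) treated with increasing concentrations for 48 h. IC50 is the mean of three independent experiments.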

[3] = system: SCC-4; assay: Induction of apoptosis in human SCC4 cells at 50 uM after 48 hrs by Annexin V/propidium iodide staining-based flow cytometric analysis relative to control; assay type: functional
Summary of the method: (§2)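 Seeding density: NCI-H929 and Ca9.22 at 30×10^4 cells/mL, SCC4 at 15×10^4 cells/mL. Cells exposed 48 h to compound (500 nM; 50 μM in SCC4 for one compound) or vehicle (1% EtOH v/v). Annexin V/PI staining, flow cytometry, 10,000 cells gated on vehicle-treated cells. Three independent experiments, mean ± S.E.M, T-test.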

[4] = system: Ca9-22; assay: Cytotoxicity against human Ca9-22 cells after 48 hrs by MTT assay; assay type: functional, cell-based; details: Ca9-22, 48 h
[5] = system: NCI-H929; assay: Cytotoxicity against human NCI-H929 cells after 48 hrs by MTT assay; assay type: functional, cell-based; details: NCI-H929, 48 h; summary of the method: as §1
[6] = system: Ca9-22; assay: Induction of apoptosis in human Ca9-22 cells at 500 nM after 48 hrs by Annexin V/propidium iodide staining-based flow cytometric analysis relative to control; assay type: functional, cell-based; summary of the method: as §2
[7] = system: Ca9-22; assay: Cytotoxicity against human Ca9-22 cells after 24 hrs by MTT assay; assay type: functional, cell-based; details: Ca9-22, 24 h
[8] = system: PC-9; assay: Induction of apoptosis in human PC9 cells assessed as increase in caspase-3 expression at 10 uM after 18 hrs by Western blot analysis; assay type: functional, cell-based
Summary of the method: (§3)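 PC9 and HCC827 maintained in DMEM with 10% FBS, then exposed to 10 μM compound for 18 h in 5% serum. Caspase 3 activation and cell cycle proteins examined by western blot.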

[9] = system: B16-F10; assay: Cytotoxicity against mouse B16F10 cells assessed as reduction in cell survival at 0.1 to 10 uM after 18 hrs by MTT assay; assay type: functional, cell-based
Summary of the method: (§4)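 Seeded at 2,500 cells/well in medium with 10% serum. After adhesion, exposed to 0.1, 1 and 10 μM in medium with 5% serum for 18 h. Medium then replaced with fresh medium containing 1.2 mM MTT for 4 h; formazan dissolved in DMSO, absorbance at 540 nm. Results given as % of basal response.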

[10] = target: T1, Tubulin (Homo sapiens) (UniProt P68371+Q9H4B7+P0DPH7+P68366+Q13509+Q71U36+P04350+Q3ZCM7+P07437+P68363+Q9BQE3+Q6PEY2+Q13885+Q9BVA1+Q9BUF5); assay: Inhibition of tubulin (unknown origin) polymerization at 27.5 uM measured over 70 mins by turbidity method; assay type: protein-complex assay
Summary of the method: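 Tubulin at 25 µM in GAB buffer (10 mM sodium phosphate, 30% glycerol, 1 mM EGTA, 6 mM MgCl2, 1 mM GTP, pH 6.7) with 27.5 µM compound or DMSO vehicle. Turbidity is read at 355 nm for 70 min at 37 °C. Data are normalized to the initial stable absorbance plateau to correct for compound absorbance.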

[11] = system: PC-9; assay: Induction of apoptosis in human PC9 cells assessed as reduction in cyclin D1 expression at 10 uM after 18 hrs by Western blot analysis; assay type: functional, cell-based; summary of the method: as §3
[12] = system: A549; assay: Cytotoxicity against human A549 cells assessed as reduction in cell survival at 0.1 to 10 uM after 18 hrs by MTT assay; assay type: functional, cell-based; summary of the method: as §4
[13] = Solubility of compound in pH 7.4 aqueous solution after 12 hrs by HPLC analysis; assay type: physicochemical
Summary of the method: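 Water solubility at pH 7.4 measured by HPLC analysis.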

[14] = Ratio of IC50 for mouse NIH/3T3 cells harboring MDR G185 to IC50 for mouse NIH/3T3 cells
Summary of the method: (§5)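 Relative resistance: IC50 in the P-gp overexpressing resistant line divided by IC50 in the parental line. Both IC50s came from the 48 h MTT assay (serial dilutions, absorbance at 595/690 nm, log-dose response curves, three independent assays).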

[15] = system: NIH3T3; assay: Cytotoxicity against mouse NIH/3T3 cells after 48 hrs by MTT assay; assay type: cell-based; details: NIH3T3, 48 h
Summary of the method: (§6)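 Cells seeded at 12,000 to 17,000 per well depending on line, incubated overnight, then given serial dilutions of ligand for 48 h. MTT at 2.5 mg/mL added for 4 h at 37 °C, formazan solubilized overnight (10% SDS, 45% dimethylformamide, pH 5.5), absorbance read at 595/690 nm. IC50 from log-dose response curves; mean ± SE of three independent assays.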

[16] = system: B16-F1; assay: Cytotoxicity against mouse B16-F1 cells assessed as reduction in cell survival at 0.1 to 10 uM after 18 hrs by MTT assay; assay type: functional, cell-based; summary of the method: as §4
[17] = system: HCC827; assay: Induction of apoptosis in human HCC827 cells assessed as increase in p21 expression at 10 uM after 18 hrs by Western blot analysis; assay type: functional, cell-based; summary of the method: as §3
[18] = Solubility of compound in pH 3 aqueous solution after 12 hrs by HPLC analysis; assay type: physicochemical
[19] = system: HL-60; assay: Induction of autophagy in human HL60 cells assessed as increase in LC3B-2 levels at 10 uM after 105 mins in presence of lysosomal inhibitor chloroquine by immunoblot analysis; assay type: functional, cell-based
Summary of the method: (§7)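 HL-60 in serum-supplemented RPMI 1640, or starved in Earle's Balanced Salts for 15 min beforehand, then treated with 10 μM compound with or without 40 μM chloroquine for 1 h 45 min or 16 h. LC3B-II measured by immunoblot, densitometry normalized to actin, three independent experiments, Student's T-test.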

[20] = system: SCC-4; assay: Induction of apoptosis in human SCC4 cells at 500 nM after 48 hrs by Annexin V/propidium iodide staining-based flow cytometric analysis relative to control; assay type: functional; summary of the method: as §2
[21] = system: HCC827; assay: Cytotoxicity against human HCC827 cells assessed as reduction in cell survival at 0.1 to 10 uM after 50 to 60 hrs by MTT assay; assay type: functional, cell-based
[22] = system: HCC827; assay: Induction of apoptosis in human HCC827 cells assessed as increase in caspase-3 expression at 10 uM after 18 hrs by Western blot analysis; assay type: functional, cell-based; summary of the method: as §3
[23] = Cytotoxicity against human A2780AD cells after 48 hrs by MTT assay; assay type: functional, cell-based; summary of the method: as §6
[24] = system: NB-4; assay: Cell cycle arrest in human NB4 cells assessed as accumulation of cells at G1 phase after 24 hrs by propidium iodide staining-based flow cytometric analysis; assay type: functional
Summary of the method: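 NB4 cultured at 37 °C, 5% CO2 in RPMI-1640 with 10% heat-inactivated FBS. Treated at 50 and 100 nM, 1 and 10 μM for 24 h. Cells fixed/permeabilized in 70% ethanol overnight at 4 °C, then given RNase and 20 μg/ml PI for 30 min. Doublets excluded, 20,000 events per sample; cell-cycle phase distribution analysed.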

[25] = system: PC-9; assay: Cytotoxicity against human PC9 cells assessed as reduction in cell survival at 0.1 to 10 uM after 18 hrs by MTT assay; assay type: functional, cell-based; summary of the method: as §4
[26] = Apparent solubility of compound in sodium phosphate buffer at 15 uM after 20 mins; assay type: physicochemical
[27] = system: HCC827; assay: Induction of apoptosis in human HCC827 cells assessed as reduction in cyclin D1 expression at 10 uM after 18 hrs by Western blot analysis; assay type: functional, cell-based; summary of the method: as §3
[28] = system: HL-60; assay: Cell cycle arrest in human HL60 cells assessed as accumulation of cells at G2/M phase at 10 uM after 24 hrs by propidium iodide staining-based flow cytometric analysis; assay type: functional
Summary of the method: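 HL-60 exposed to 10 μM for 24 h, vehicle 0.1% DMSO. Cells plated at 2×10^5 cells/mL, stained in PBS with 0.1% sodium citrate, 0.1% NP40 and propidium iodide for 30 min at room temperature in the dark. DNA content by flow cytometry; G2/M fraction reported.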

[29] = system: PC-9; assay: Induction of apoptosis in human PC9 cells assessed as increase in p21 expression at 10 uM after 18 hrs by Western blot analysis; assay type: functional, cell-based; summary of the method: as §3
[30] = target: T1, Tubulin (Homo sapiens); assay: Binding affinity to tubulin (unknown origin) by analytical ultracentrifugation
[31] = Ratio of IC50 for human A2780AD cells to IC50 for human A2780 cells; assay type: functional; summary of the method: as §5
[32] = system: HL-60; assay: Induction of autophagy in serum starved human HL60 cells assessed as increase in LC3B-2 levels at 10 uM after 105 mins by immunoblot analysis; assay type: functional, cell-based; summary of the method: as §7
[33] = system: NIH3T3; assay: Cytotoxicity against mouse NIH/3T3 cells harboring MDR G185 after 48 hrs by MTT assay; assay type: functional, cell-based; details: NIH3T3, 48 h; summary of the method: as §6
[34] = system: A2780; assay: Cytotoxicity against human A2780 cells after 48 hrs by MTT assay; assay type: functional, cell-based; details: A2780, 48 h; summary of the method: as §6
[35] = system: HCC827; assay: Cytotoxicity against human HCC827 cells assessed as reduction in cell survival at 0.1 to 10 uM after 18 hrs by MTT assay; assay type: functional, cell-based; summary of the method: as §4
[36] = system: NCI-H929; assay: Induction of apoptosis in human NCI-H929 cells at 500 nM after 48 hrs by Annexin V/propidium iodide staining-based flow cytometric analysis relative to control; assay type: functional; summary of the method: as §2

Compound: CC(=O)OC1=C(c2ccccc2-c2ccccc2)Oc2ccccc2-n2cccc21
IC50 [1]: 4500 nM
IC50 [2]: 9370 nM
Activity [3]: >40%
IC50 [4]: 6300 nM
IC50 [5]: > 50000 nM
Activity [6]: inactive
IC50 [7]: 8000 nM

inhibition [10]: Active
solubility at 12 h [13]: 26 µM (≈ 10.9 µg/mL)
solubility at 12 h [18]: 29.4 µM (≈ 12.3 µg/mL)
solubility at 20 min, 15 µM [26]: 0.62 µM (≈ 0.259 µg/mL)
Kb [30]: 4.4 ×10⁷ /M
Compound: CC(=O)OC1=C(c2cccc3ccccc23)Oc2cc3ccccc3cc2-n2cccc21
Activity [8]: Active
Activity [9]: Active
Activity [11]: Active
IC50 [1]: 83 nM
Activity [12]: Active
Ratio IC50 [14]: 2.42
IC50 [15]: 126 nM
Activity [16]: Active
Activity [17]: Active
Activity [19]: Active
Activity [20]: >40%
Activity [21]: inactive
Activity [22]: Active
IC50 [2]: 160 nM
IC50 [23]: 240 nM
Activity [24]: Dose-dependent effect
Activity [25]: Active
Activity [27]: Active
Activity [28]: Active
Activity [29]: Active
IC50 [4]: 170 nM
IC50 [5]: 376 nM
Ratio IC50 [31]: 0.96
Activity [32]: Active
IC50 [33]: 306 nM
IC50 [34]: 249 nM
Activity [35]: Active
IC50 [7]: 210 nM
Activity [36]: >40%
